The results in this text go back to ChEMBL document CHEMBL3785002, “Lead optimization of the VU0486321 series of mGlu1 PAMs. Part 3. Engineering plasma stability by discovery and optimization of isoindolinone analogs” (Bioorg Med Chem Lett, 2016).

The target in series [1] is T1, Metabotropic glutamate receptor 1 (Homo sapiens, UniProt Q13255). Nature of the series: Positive allosteric modulatory activity at human mGlu1 receptor expressed in wild type T-Rex293 cells assessed as increase in glutamate-induced calcium mobilization pre-incubated for 2.5 mins before glutamate stimulation for 1 min. Type of series: functional, cell-based. The essentials: (§1)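 Tetracycline-inducible human mGlu1 WT T-REx-293 cells were induced overnight with 50 ng/mL tetracycline in dialyzed-FBS medium. Cells were loaded with 1.15 μM Fluo-4 AM in HBSS/20 mM HEPES/2.5 mM probenecid for 45 min at 37 °C. Compounds (half-log series in DMSO) were added for 2.5 min, then an EC20 of glutamate for 1 min. Calcium flux was read on Flexstation; ECmax glutamate served as reference. n=3 in triplicate.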
Target sequence in this assay (Q13255 whole entry): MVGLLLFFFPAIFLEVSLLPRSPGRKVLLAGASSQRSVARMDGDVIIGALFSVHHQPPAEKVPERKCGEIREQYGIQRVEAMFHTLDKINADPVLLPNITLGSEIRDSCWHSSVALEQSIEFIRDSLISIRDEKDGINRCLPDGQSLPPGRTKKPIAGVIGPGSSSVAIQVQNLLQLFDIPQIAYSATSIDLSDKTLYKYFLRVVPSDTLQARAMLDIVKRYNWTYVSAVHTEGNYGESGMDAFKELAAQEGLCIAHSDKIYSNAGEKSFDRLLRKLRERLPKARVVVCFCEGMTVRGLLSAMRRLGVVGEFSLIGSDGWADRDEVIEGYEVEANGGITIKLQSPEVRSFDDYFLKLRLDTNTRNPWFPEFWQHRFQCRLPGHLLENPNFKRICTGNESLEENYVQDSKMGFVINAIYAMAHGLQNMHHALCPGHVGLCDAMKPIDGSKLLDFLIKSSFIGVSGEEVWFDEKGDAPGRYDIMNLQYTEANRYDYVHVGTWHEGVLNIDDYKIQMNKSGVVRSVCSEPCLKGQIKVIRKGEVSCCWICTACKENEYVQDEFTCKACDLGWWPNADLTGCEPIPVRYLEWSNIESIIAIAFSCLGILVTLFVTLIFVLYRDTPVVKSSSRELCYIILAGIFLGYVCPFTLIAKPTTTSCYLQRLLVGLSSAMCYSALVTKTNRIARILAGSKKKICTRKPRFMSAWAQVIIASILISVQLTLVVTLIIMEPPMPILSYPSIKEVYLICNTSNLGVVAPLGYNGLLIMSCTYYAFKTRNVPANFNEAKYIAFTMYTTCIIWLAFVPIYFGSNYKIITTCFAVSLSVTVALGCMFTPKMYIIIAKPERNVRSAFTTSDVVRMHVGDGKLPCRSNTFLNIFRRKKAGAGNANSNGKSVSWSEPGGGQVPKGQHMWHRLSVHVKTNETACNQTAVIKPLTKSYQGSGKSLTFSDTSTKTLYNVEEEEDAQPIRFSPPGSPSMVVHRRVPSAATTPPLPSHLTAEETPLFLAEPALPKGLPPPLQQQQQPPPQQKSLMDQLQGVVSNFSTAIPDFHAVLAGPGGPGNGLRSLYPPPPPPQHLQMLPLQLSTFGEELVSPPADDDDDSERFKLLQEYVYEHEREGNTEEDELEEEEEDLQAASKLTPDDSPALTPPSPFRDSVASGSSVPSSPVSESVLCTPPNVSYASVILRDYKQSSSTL

A short description of series [2]: Fraction unbound in rat plasma. Type of series: ADME, cell-free.
Series [3] has as its target T1, Metabotropic glutamate receptor 1. Nature of the series: Positive allosteric modulatory activity at human mGlu1 receptor expressed in wild type T-Rex293 cells assessed as increase in glutamate-induced calcium mobilization pre-incubated for 2.5 mins before glutamate stimulation for 1 min relative to glutamate alone. Type of series: functional, cell-based. The essentials: as §1
Target sequence in this assay (Q13255 19-1194 limits assumed): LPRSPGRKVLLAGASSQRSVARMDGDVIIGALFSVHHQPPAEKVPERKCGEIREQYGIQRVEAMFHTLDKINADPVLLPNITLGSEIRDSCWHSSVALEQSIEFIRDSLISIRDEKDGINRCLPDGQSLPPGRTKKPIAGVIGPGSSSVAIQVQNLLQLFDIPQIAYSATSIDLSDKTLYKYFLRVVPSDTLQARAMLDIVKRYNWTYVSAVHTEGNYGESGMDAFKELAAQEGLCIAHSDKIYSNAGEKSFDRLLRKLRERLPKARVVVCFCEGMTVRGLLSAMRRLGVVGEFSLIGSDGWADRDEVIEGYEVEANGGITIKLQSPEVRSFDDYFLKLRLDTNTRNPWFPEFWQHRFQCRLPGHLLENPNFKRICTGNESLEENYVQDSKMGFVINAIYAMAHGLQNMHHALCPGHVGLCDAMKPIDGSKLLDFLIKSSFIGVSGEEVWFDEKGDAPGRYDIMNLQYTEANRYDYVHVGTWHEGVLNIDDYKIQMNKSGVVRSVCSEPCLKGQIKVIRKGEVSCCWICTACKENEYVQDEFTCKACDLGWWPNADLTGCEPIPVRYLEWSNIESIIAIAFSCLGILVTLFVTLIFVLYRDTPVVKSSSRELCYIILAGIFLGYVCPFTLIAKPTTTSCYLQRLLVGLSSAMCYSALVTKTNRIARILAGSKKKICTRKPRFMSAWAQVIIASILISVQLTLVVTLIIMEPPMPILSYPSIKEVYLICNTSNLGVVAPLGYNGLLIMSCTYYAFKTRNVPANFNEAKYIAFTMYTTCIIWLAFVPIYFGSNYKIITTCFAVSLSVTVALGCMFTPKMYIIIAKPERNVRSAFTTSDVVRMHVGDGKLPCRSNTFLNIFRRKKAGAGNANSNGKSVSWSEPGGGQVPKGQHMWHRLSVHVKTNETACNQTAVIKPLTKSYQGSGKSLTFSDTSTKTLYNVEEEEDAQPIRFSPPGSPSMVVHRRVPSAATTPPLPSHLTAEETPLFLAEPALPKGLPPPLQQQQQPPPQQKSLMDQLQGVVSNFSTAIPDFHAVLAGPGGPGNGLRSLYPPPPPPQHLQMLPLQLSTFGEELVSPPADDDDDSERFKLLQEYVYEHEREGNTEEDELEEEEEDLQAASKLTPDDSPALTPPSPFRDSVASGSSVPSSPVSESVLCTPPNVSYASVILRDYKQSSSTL
On the technique in general: A change in cytosolic calcium serves as a functional read-out for many receptors and channels.

The nature of series [4]: Fraction unbound in human plasma. In kind it is ADME, cell-free.
Series [5] deals with Liver microsome. As to the kind of experiment: Stability in rat liver microsomes. Type of series: ADME.
The test system of series [6] is Liver microsome. Nature of the series: Stability in human liver microsomes. In kind it is ADME. For orientation: Microsomes from liver hold many membrane-bound enzymes, among them those of drug oxidation.
Series [7] concerns the target Metabotropic glutamate receptor 4 (Homo sapiens, UniProt Q14833). Nature of the series: Positive allosteric modulatory activity at human mGlu4 receptor expressed in wild type T-Rex293 cells assessed as increase in glutamate-induced calcium mobilization pre-incubated for 2.5 mins before glutamate stimulation for 1 min. In kind it is functional, cell-based.
In the next series the test system is T-Rex 293. Nature of the series: Selectivity ratio of EC50 for human mGlu4 receptor expressed in wild type T-Rex 293 cells to EC50 for human mGlu1 receptor expressed in wild type T-Rex 293 cells. Type of series: cell-based. Particulars: T-Rex293.
Series [8] relates to Plasma. Nature of the series: Stability in rat plasma. Type of series: ADME, cell-free.
Series [9] deals with Plasma. Nature of the series: Stability in human plasma. Type of series: ADME, cell-free.

Chain of Metabotropic glutamate receptor 4 (Q14833 whole entry): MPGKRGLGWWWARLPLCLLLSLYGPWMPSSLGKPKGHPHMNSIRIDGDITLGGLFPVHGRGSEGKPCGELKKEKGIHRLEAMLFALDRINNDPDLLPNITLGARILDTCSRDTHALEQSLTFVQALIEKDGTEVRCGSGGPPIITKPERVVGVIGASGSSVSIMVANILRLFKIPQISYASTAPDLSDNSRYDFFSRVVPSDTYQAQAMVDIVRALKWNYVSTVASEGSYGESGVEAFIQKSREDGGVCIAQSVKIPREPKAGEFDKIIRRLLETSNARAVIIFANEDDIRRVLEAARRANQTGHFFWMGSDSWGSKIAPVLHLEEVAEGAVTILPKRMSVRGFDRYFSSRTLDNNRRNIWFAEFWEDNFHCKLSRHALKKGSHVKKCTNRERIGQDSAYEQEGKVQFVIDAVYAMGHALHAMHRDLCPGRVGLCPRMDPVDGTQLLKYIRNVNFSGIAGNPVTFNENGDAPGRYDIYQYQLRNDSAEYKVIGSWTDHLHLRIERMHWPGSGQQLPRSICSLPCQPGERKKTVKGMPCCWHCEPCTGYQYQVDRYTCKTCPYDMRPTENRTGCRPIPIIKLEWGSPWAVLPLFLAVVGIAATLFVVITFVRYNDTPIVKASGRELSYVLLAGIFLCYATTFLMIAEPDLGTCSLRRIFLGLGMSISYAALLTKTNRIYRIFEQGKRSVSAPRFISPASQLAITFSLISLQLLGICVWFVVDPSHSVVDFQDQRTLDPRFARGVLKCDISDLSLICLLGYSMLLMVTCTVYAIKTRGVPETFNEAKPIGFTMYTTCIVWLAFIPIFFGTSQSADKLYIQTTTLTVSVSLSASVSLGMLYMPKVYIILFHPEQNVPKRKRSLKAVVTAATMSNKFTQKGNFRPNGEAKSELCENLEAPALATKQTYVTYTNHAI

A word on the fraction unbound: it is free concentration divided by total concentration. `Cc1ccoc1C(=O)Nc1ccc(N2Cc3cccc(Cl)c3C2=O)c(Cl)c1`: the EC50 in series [1] (read-out: EC50) is 0.484 µM. The free fraction (fraction unbound) in series [2] and in [4] was < 0.01 throughout. Moreover, the %max in series [3] amounted to 108%.
Consider `O=C(Nc1ccc(N2Cc3c(Cl)cccc3C2=O)c(Cl)c1)c1ncccc1Cl`, for which the EC50 in [1] (read-out: EC50) turned out to be 1.27 µM. The %max in [3] stood at 93%.
For the compound `Cc1ccoc1C(=O)Nc1ccc(N2Cc3c(Cl)cccc3C2=O)cc1`, the EC50 in series [1] (read-out: EC50) amounted to 0.245 µM. In series [3], the %max stood at 99%.
`Cc1ccoc1C(=O)Nc1ccc(N2Cc3ccccc3C2=O)c(Cl)c1`: the Stability result in the series with Liver microsome [5] and with Liver microsome [6] was “Stable” throughout. In addition, in series [1] (read-out: EC50), the EC50 stood at 3.72 µM. The %max in series [3] is 91%.
As for `Cc1ccoc1C(=O)Nc1ccc(N2Cc3ccccc3C2)c(Cl)c1`, in [1] (read-out: EC50), the EC50 stood at 1.76 µM. For the same compound, the %max in series [3] was determined as 95%.
`COc1cccc2c1CN(c1ccc(NC(=O)c3occc3C)cc1Cl)C2=O`: the EC50 in [1] (read-out: EC50) was > 10 µM. The unbound share (fraction unbound) in series [2] and in [4] was < 0.01 each time.
In the case of `Cc1scnc1C(=O)Nc1ccc(N2Cc3ccccc3C2=O)c(Cl)c1`, in series [1] (read-out: EC50), the EC50 is > 10 µM. For the same compound, the %max in series [3] came to 33%.
In the case of `O=C(Nc1ccc(N2Cc3ccccc3C2=O)c(Cl)c1)c1ncccc1Cl`, the EC50 in series [1] (read-out: EC50) is > 10 µM.
The same measure, in the same setting: as for `Cc1ccoc1C(=O)Nc1ccc(N2C(=O)[C@H]3CCCC[C@H]3C2=O)c(Cl)c1`, the figure is > 10 µM.
`Cc1ccoc1C(=O)Nc1ccc(N2Cc3c(Br)cccc3C2=O)c(Cl)c1`: the EC50 in [1] (read-out: EC50) amounted to 0.391 µM. Moreover, the free fraction (fraction unbound) in [2] and in [4] was < 0.01 in each case. The %max in [3] came to 99%.
With `Cc1ccoc1C(=O)Nc1ccc(N2Cc3c(Cl)cccc3C2=O)cc1F`, the EC50 in series [1] (read-out: EC50) is 1.26 µM. Also, the %max in [3] worked out at 86%.
Consider `Cc1cccnc1C(=O)Nc1ccc(N2Cc3ccccc3C2=O)c(Cl)c1`, for which, in series [1] (read-out: EC50), the EC50 is > 10 µM.
As to `Cc1cccnc1C(=O)Nc1ccc(N2Cc3cccc(Cl)c3C2=O)c(Cl)c1`, the EC50 in series [1] (read-out: EC50) is > 10 µM. Besides, the %max in series [3] is 78%.
With `Cc1ccoc1C(=O)Nc1ccc(N2Cc3cccc(Cl)c3C2=O)c(Cl)c1Cl`, the EC50 in series [1] (read-out: EC50) is 6.52 µM; in series [1] (read-out: pEC50 (converted)), 6.61 µM. For the same compound, in series [3], the %max amounted to 81%.
On to `Cc1ccoc1C(=O)Nc1ccc(N2CCc3ccccc3C2=O)c(Cl)c1`, for which, in series [1] (read-out: EC50), the EC50 is 0.781 µM. Moreover, the %max in series [3] was found to be 94%.
The corresponding values for `Cc1ccoc1C(=O)Nc1ccc(N2Cc3cccnc3C2)c(Cl)c1` are 9.55 µM and 78%.
In the case of `O=C(Nc1ccc(N2C(=O)c3cccc(Cl)c3C2=O)c(Cl)c1)c1ncccc1Cl`, the EC50 in series [7] was > 10 µM.
For the compound `Cc1cccnc1C(=O)Nc1ccc(N2Cc3c(Cl)cccc3C2=O)c(Cl)c1`, the figures for the EC50 in series [1] (read-out: EC50) and in [1] (read-out: pEC50 (converted)) were 1.36 µM and 1.45 µM, respectively. Also, the %max in series [3] was determined as 97%.
`Cc1ccoc1C(=O)Nc1ccc(N2Cc3cc(Cl)ccc3C2=O)c(Cl)c1`: the EC50 in series [1] (read-out: EC50) was > 10 µM. Besides, the unbound share (fraction unbound) in series [2] and in series [4] was < 0.01 throughout. In [3], the %max came out at 58%.
Take `Cc1ccoc1C(=O)Nc1ccc(N2Cc3cccnc3C2=O)c(Cl)c1`: in series [1] (read-out: EC50), the EC50 was > 10 µM. Further, the free fraction (fraction unbound) in [2] and in series [4] was < 0.01 throughout.
Regarding `Cc1ccoc1C(=O)Nc1ccc(N2Cc3ccccc3C2=O)cc1`, the EC50 in series [1] (read-out: EC50) worked out at 1.56 µM. In addition, in series [3], the %max turned out to be 94%.
In the case of `Cc1ccoc1C(=O)Nc1ccc(NC(=O)c2ccccc2)c(Cl)c1`, the EC50 in [1] (read-out: EC50) is > 10 µM.
As for `Cc1ccoc1C(=O)Nc1ccc(N2C(=O)c3ccccc3C2=O)cc1F`, the Ratio EC50 in the series with T-Rex 293 is > 793.
Regarding `Cc1ccoc1C(=O)Nc1ccc(N2Cc3nccnc3C2=O)c(Cl)c1`, in series [1] (read-out: EC50), the EC50 was > 10 µM. Further, the fraction unbound in [2] and in series [4] was < 0.01 in each case.
Turning to `Cc1ccoc1C(=O)Nc1ccc(N2Cc3c(Cl)cccc3C2=O)c(Cl)c1Cl`, the EC50 in [1] (read-out: EC50) is > 10 µM.
For the compound `Cc1ccoc1C(=O)Nc1ccc(N2C(=O)c3cccc(F)c3C2=O)c(Cl)c1`, the Ratio EC50 in the series on T-Rex 293 was found to be 35.
Take `Cc1ccc2c(c1)C(=O)N(c1ccc(NC(=O)c3occc3C)c(F)c1)C2=O`: the Ratio EC50 in the series with T-Rex 293 is > 450. The EC50 in series [1] (read-out: EC50) is 0.0257 µM. Also, the %max in [3] worked out at 70%.
Regarding `Cc1ccoc1C(=O)Nc1ccc(N2Cc3c(F)cccc3C2=O)c(Cl)c1`, the EC50 in series [1] (read-out: EC50) is 0.878 µM; in series [1] (read-out: pEC50 (converted)), 0.891 µM. For the same compound, the fraction unbound in [2] and in [4] was < 0.01 in each case. The %max in series [3] came out at 82%.
For the compound `Cc1ccoc1C(=O)Nc1ccc(N2CCc3ccccc32)c(Cl)c1`, the EC50 in [1] (read-out: EC50) stood at 5.71 µM. Also, in series [3], the %max came to 82%.
For the compound `O=C(Nc1ccc(N2Cc3cccc(Cl)c3C2=O)c(Cl)c1)c1ncccc1Cl`, in series [1] (read-out: EC50), the EC50 is > 10 µM. Further, the %max in series [3] was 51%.
On to `Cc1ccoc1C(=O)Nc1ccc(N2C(=O)c3ccccc3C2(C)C)c(Cl)c1`, for which the EC50 in series [1] (read-out: EC50) is 6.93 µM; in series [1] (read-out: pEC50 (converted)), 7.08 µM. Also, the unbound share (fraction unbound) in series [2] and in [4] was < 0.01 each time. Also, the %max in [3] was 76%.
In the case of `Cc1ccoc1C(=O)Nc1ccc(N2CCOc3ncccc32)c(Cl)c1`, the EC50 in series [1] (read-out: EC50) came out at 2.61 µM. Also, in [3], the %max amounted to 93%.
Take `Cc1ccoc1C(=O)Nc1ccc(N2Cc3c(cccc3C(F)(F)F)C2=O)c(Cl)c1`: in series [1] (read-out: EC50), the EC50 was 1.13 µM. Further, the unbound share (fraction unbound) in series [2] and in series [4] was < 0.01 throughout. Further, the %max in [3] was 105%.
On to `Cc1ccoc1C(=O)Nc1ccc(N2CCOc3ccccc32)c(Cl)c1`, for which, in series [1] (read-out: EC50), the EC50 came to 3.62 µM. Moreover, in series [3], the %max was 99%.
With `Cc1ccoc1C(=O)Nc1ccc(N2CCc3ccccc3C2)c(Cl)c1`, the EC50 was 2.47 µM in [1] (read-out: EC50) and 1.32 µM in [1] (read-out: pEC50 (converted)). Further, the %max in series [3] was found to be 107%.
As to `Cc1ccoc1C(=O)Nc1ccc(N2Cc3cccc(Cl)c3C2=O)cc1`, the EC50 in [1] (read-out: EC50) stood at 0.353 µM. For the same compound, the %max in series [3] was 101%.
With `Cc1ccoc1C(=O)Nc1ccc(N2Cc3c(C)cccc3C2=O)c(Cl)c1`, the EC50 in series [1] (read-out: EC50) was 1.07 µM; in series [1] (read-out: pEC50 (converted)), 1.1 µM. The unbound share (fraction unbound) in [2] and in series [4] was < 0.01 in each case. Also, the %max in [3] came to 89%.
Turning to `Cc1ccoc1C(=O)Nc1ccc(N2C(=O)Cc3ccccc32)c(Cl)c1`, the EC50 in series [1] (read-out: EC50) was > 10 µM.
Take `Cc1ccoc1C(=O)Nc1ccc(N2C(=O)Cc3ccccc3CC2=O)c(Cl)c1`: the EC50 is 3.5 µM in [1] (read-out: EC50) and 3.63 µM in [1] (read-out: pEC50 (converted)). In [3], the %max stood at 95%.
In the case of `Cc1ccoc1C(=O)Nc1ccc(NC(=O)c2ccccc2C(=O)O)c(Cl)c1`, the EC50 in series [1] (read-out: EC50) was 0.93 µM. For the same compound, in series [3], the %max is 108%.
Turning to `Cc1ccoc1C(=O)Nc1ccc(N2C(=O)CCc3ccccc32)c(Cl)c1`, the Stability entry in the series with Plasma [8] and in the series with Plasma [9] was “Stable” throughout. Also, the EC50 is 1.29 µM in series [1] (read-out: EC50) and 1.32 µM in series [1] (read-out: pEC50 (converted)). Moreover, the %max in [3] came out at 107%.
`Cc1scnc1C(=O)Nc1ccc(N2Cc3cccc(Cl)c3C2=O)c(Cl)c1`: the EC50 is 4.69 µM in series [1] (read-out: EC50) and 4.79 µM in series [1] (read-out: pEC50 (converted)). The %max in series [3] was 69%.
In the case of `Cc1ccoc1C(=O)Nc1ccc(N2Cc3ccccc3C2=O)cc1F`, the EC50 in series [1] (read-out: EC50) was > 10 µM.
Same read-out and setting: with `Cc1ccoc1C(=O)Nc1ccc(N2C(=O)[C@@H]3CCCC[C@H]3C2=O)c(Cl)c1` (relative stereo) the figure was > 10 µM.
`Cc1ccoc1C(=O)Nc1ccc(N2Cc3cccc(Cl)c3C2=O)cc1F`: the EC50 in [1] (read-out: EC50) is > 10 µM.
In the case of `Cc1scnc1C(=O)Nc1ccc(N2Cc3c(Cl)cccc3C2=O)c(Cl)c1`, the EC50 in series [1] (read-out: EC50) worked out at 0.954 µM. Moreover, the %max in series [3] stood at 66%.
Take `Cc1ccoc1C(=O)Nc1ccc(N2Cc3ncccc3C2=O)c(Cl)c1`: in series [1] (read-out: EC50), the EC50 was > 10 µM. Also, the free fraction (fraction unbound) in series [2] and in series [4] was < 0.01 throughout.
With `Cc1ccoc1C(=O)Nc1ccc(N2Cc3ccccc3C2=O)c(Cl)c1Cl`, the EC50 in [1] (read-out: EC50) is > 10 µM.
Turning to `Cc1ccoc1C(=O)Nc1ccc(N2Cc3c(C#N)cccc3C2=O)c(Cl)c1`, the figures for the EC50 in series [1] (read-out: EC50) and in series [1] (read-out: pEC50 (converted)) were 2.09 µM and 2.14 µM, respectively. Also, the fraction unbound in series [2] and in series [4] was < 0.01 throughout. Moreover, the %max in series [3] was found to be 107%.
